# Experimental data from article PMC8268672 (Bioorganic Chemistry, 2021).
# pEC50: −log10 of the molar value. Read-outs that look alike come from different tables or passages of the source.
# Columns and labels:
# [1] = test system: Staphylococcus aureus (ATCC 29213); experiment: MIC, broth microdilution; type: cell-based; details: ATCC29213, read-out: Minimum inhibitory concentration (MIC), SA
# Procedure, shortened: (§1)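 Antibacterial MICs by CLSI broth microdilution in Mueller-Hinton broth. Test compounds and standard drugs are serially diluted two-fold from 512 to 0.25. The bacterial broth culture is grown 2-6 h to a 0.5 McFarland turbidity, then adjusted with sterile solution to the final inoculum.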
# [2] = test system: Candida albicans (NCIM 2087); experiment: Agar disk diffusion, inhibition zone; type: cell-based; details: 100 µg/8 mm disc, triplicate, mean ± SD
# [3] = test system: Klebsiella aerogenes (NCIM-2098); experiment: Agar disk diffusion, inhibition zone; type: cell-based; details: 100 µg/8 mm disc, triplicate, mean ± SD
# [4] = test system: Klebsiella aerogenes (NCIM-2098); experiment: MIC, broth microdilution; type: cell-based; details: NCIM2098, read-out: Minimum inhibitory concentration (MIC), KA
# Procedure, shortened: as §1
# [5] = test system: Madin Darby canine kidney (MDCK) cells; details: dog
# [6] = test system: Staphylococcus aureus (ATCC 29213); experiment: Agar disk diffusion, inhibition zone; type: cell-based; details: 100 µg/8 mm disc, triplicate, mean ± SD
# Procedure, shortened: (§2)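 Agar disk diffusion on Mueller-Hinton agar plates seeded with a standard bacterial suspension. Test compound stock in DMSO, diluted with distilled water; 8 mm sterile filter-paper discs soaked in the solution. Ampicillin was the reference. Plates incubated at 35 °C for 24 h, in triplicate. Read-out is the average inhibition-zone diameter (mm) around each disc.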
# Adeno virus-2 = experiment: CPE reduction assay in HEL cells; type: cell-based; details: read-out: Antiviral EC50, Adeno virus-2
# [7] = test system: Aspergillus fumigatus (NCIM 2081); experiment: Agar disk diffusion, inhibition zone; type: cell-based; details: 100 µg/8 mm disc, triplicate, mean ± SD
# [8] = test system: Pseudomonas aeruginosa (MCCB 0035); experiment: Agar disk diffusion, inhibition zone; type: cell-based; details: 100 µg/8 mm disc, triplicate, mean ± SD
# Vero cells = details: Vero cell cultures; microscopically detectable alteration of normal cell morphology
# [9] = test system: Aspergillus niger (NCIM 2191); experiment: MIC, broth microdilution; type: cell-based; details: NCIM2191, read-out: Minimum inhibitory concentration (MIC), AN
# Procedure, shortened: (§3)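 Antifungal MICs by CLSI broth microdilution in Sabouraud liquid medium. Test compounds and standard drugs are serially diluted two-fold from 512 to 0.25. The fungal broth culture is grown 24 h at 35 °C to a 0.5 McFarland turbidity, then adjusted with sterile solution to the final inoculum.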
# [10] = test system: Aspergillus niger (NCIM 2191); experiment: Agar disk diffusion, inhibition zone; type: cell-based; details: 100 µg/8 mm disc, triplicate, mean ± SD
# Procedure, shortened: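 For the fungal strain, discs soaked in test compound solution (DMSO stock diluted with distilled water) sat on seeded Mueller-Hinton agar. Clotrimazole was the reference. Incubation ran 48 h at 35 °C, in triplicate. Zone of growth inhibition recorded in mm as the mean diameter around each disc.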
# [11] = test system: Candida albicans (NCIM 2087); experiment: MIC, broth microdilution; type: cell-based; details: NCIM2087, read-out: Minimum inhibitory concentration (MIC), CA
# Procedure, shortened: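 CLSI broth microdilution in Sabouraud liquid medium, with test compound two-fold serially diluted from 512 to 0.25. Fungal broth culture grown 24 h at 35 °C to 0.5 McFarland turbidity, then adjusted with sterile solution to a final […] inoculum. MIC expressed in µg/mL.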
# [12] = test system: Streptococcus pneumonia (ATCC 49619); experiment: Agar disk diffusion, inhibition zone; type: cell-based; details: 100 µg/8 mm disc, triplicate, mean ± SD
# Sindbis virus = experiment: CPE reduction assay in Vero cells; type: cell-based; details: read-out: Antiviral EC50, Sindbis virus
# Reovirus-1 = experiment: CPE reduction assay in Vero cells; type: cell-based; details: read-out: Antiviral EC50, Reovirus-1
# Para-influenza-3 virus = experiment: CPE reduction assay in Vero cells; type: cell-based, Parainfluenza-3 virus; details: Vero, read-out: Antiviral EC50, Para-influenza-3 virus
# [13] = test system: Bacillus cereus (NCIM-2458); experiment: MIC, broth microdilution; type: cell-based; details: NCIM2458, read-out: Minimum inhibitory concentration (MIC), BC
# Procedure, shortened: (§4)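 Broth microdilution per CLSI in Mueller-Hinton broth, using two-fold serial dilutions of test compound and reference drugs from 512 to 0.25. Bacterial broth cultures were grown 2-6 h to 0.5 McFarland turbidity, then diluted with sterile solution to the final inoculum. MIC is reported in µg/mL.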
# [14] = test system: Bacillus cereus (NCIM-2458); experiment: Agar disk diffusion, inhibition zone; type: cell-based; details: 100 µg/8 mm disc, triplicate, mean ± SD
# [15] = test system: Influenza A/H1N1 A/Ned/378/05; experiment: CPE reduction assay in MDCK cells; type: cell-based; details: Influenza A virus
# [16] = test system: Human embryonic lung (HEL) cells; details: HEL cell cultures; microscopically detectable alteration of normal cell morphology
# Yellow Fever virus = experiment: microbe, parasite or virus in culture; type: cell-based; details: Yellow fever virus, Vero, read-out: Antiviral EC50, Yellow Fever virus
# [17] = test system: Influenza A/H3N2 A/HK/7/87; experiment: CPE reduction assay in MDCK cells; type: cell-based; details: Influenza A virus
# Punta Toro virus = experiment: CPE reduction assay in Vero cells; type: cell-based; details: read-out: Antiviral EC50, Punta Toro virus
# [18] = test system: Salmonella typhimurium (NCIM-2501); experiment: Agar disk diffusion, inhibition zone; type: cell-based; details: 100 µg/8 mm disc, triplicate, mean ± SD
# Influenza B B/Ned/537/05 = experiment: CPE reduction assay in MDCK cells; type: cell-based; details: Influenza B virus, read-out: Antiviral EC50, Influenza B B/Ned/537/05, MTS
# [19] = test system: Pseudomonas aeruginosa (MCCB 0035); experiment: MIC, broth microdilution; type: cell-based; details: read-out: Minimum inhibitory concentration (MIC), PA
# Procedure, shortened: as §4
# Coxsackie virus B4 = experiment: CPE reduction assay in Vero cells; type: cell-based; details: Enterovirus B, read-out: Antiviral EC50, Coxsackie virus B4
# [20] = test system: Cryptococcus neoformans (ATCC 9011); experiment: Agar disk diffusion, inhibition zone; type: cell-based; details: 100 µg/8 mm disc, triplicate, mean ± SD
# [21] = test system: Escherichia coli (ATCC 8739); experiment: MIC, broth microdilution; type: cell-based; details: ATCC8739, read-out: Minimum inhibitory concentration (MIC), EC
# Procedure, shortened: as §4
# MT4 cells = details: MT4 cell cultures; colorimetric MTT cell viability assay
# [22] = test system: Lactobacillus casei (NCIM-2651); experiment: Agar disk diffusion, inhibition zone; type: cell-based; details: 100 µg/8 mm disc, triplicate, mean ± SD
# [23] = test system: Aspergillus fumigatus (NCIM 2081); experiment: MIC, broth microdilution; type: cell-based; details: NCIM2081, read-out: Minimum inhibitory concentration (MIC), AF
# Procedure, shortened: as §3
# Vaccinia virus = experiment: microbe, parasite or virus in culture; type: cell-based; details: Orthopoxvirus vaccinia, HEL, read-out: Antiviral EC50, Vaccinia virus
# Human Coronavirus (229E) = experiment: CPE reduction assay in HEL cells; type: cell-based; details: read-out: Antiviral EC50, Human Coronavirus (229E)
# [24] = test system: Cryptococcus neoformans (ATCC 9011); experiment: MIC, broth microdilution; type: cell-based; details: ATCC9011, read-out: Minimum inhibitory concentration (MIC), CN
# Procedure, shortened: as §3
# [25] = test system: Escherichia coli (ATCC 8739); experiment: Agar disk diffusion, inhibition zone; type: cell-based; details: 100 µg/8 mm disc, triplicate, mean ± SD
# Procedure, shortened: as §2
smiles,measurement,setting,value
"Cc1ccc(S(=O)(=O)N2C(=O)CSC2c2ccccc2Cl)cc1 (stereo not drawn) [5e, 2-(2-Chlorophenyl)-3-[(4-methylphenyl)sulfonyl]-1,3-thiazolidin-4-one]",MIC,[1],64 µg/mL
same,"Diameter of growth inhibition zone, CA",[2],10.8 ± 1.5 mm
same,"Diameter of growth inhibition zone, KA",[3],12 ± 0.5 mm
same,MIC,[4],32 µg/mL
same,"Cytotoxicity, Minimum cytotoxic conc.",[5],>100 µM
same,"Diameter of growth inhibition zone, SA",[6],17 ± 3.6 mm
same,pEC50,Adeno virus-2,< 4.00
same,"Diameter of growth inhibition zone, AF",[7],9.6 ± 1.2 mm
same,"Diameter of growth inhibition zone, PA",[8],18 ± 0.55 mm
same,Minimum cytotoxic conc.,Vero cells,>100 µM
same,MIC,[9],32 µg/mL
same,"Diameter of growth inhibition zone, AN",[10],10.2 ± 0.9 mm
same,MIC,[11],32 µg/mL
same,"Diameter of growth inhibition zone, SP",[12],10 ± 1.32 mm
same,pEC50,Sindbis virus,< 4.00
same,pEC50,Reovirus-1,< 4.00
same,pEC50,Para-influenza-3 virus,< 4.00
same,MIC,[13],64 µg/mL
same,"Diameter of growth inhibition zone, BC",[14],10 ± 0.7 mm
same,pEC50,"[15]; read-out: Antiviral EC50, Influenza A/H1N1 A/Ned/378/05, MTS",< 4.00
same,pEC50,"[15]; read-out: Antiviral EC50, Influenza A/H1N1 A/Ned/378/05, visual CPE score",< 4.00
same,Minimum cytotoxic conc.,[16],>100 µM
same,pEC50,Yellow Fever virus,< 4.00
same,pEC50,"[17]; read-out: Antiviral EC50, Influenza A/H3N2 A/HK/7/87, MTS",< 4.00
same,pEC50,"[17]; read-out: Antiviral EC50, Influenza A/H3N2 A/HK/7/87, visual CPE score",< 4.00
same,pEC50,Punta Toro virus,< 4.00
same,"Diameter of growth inhibition zone, ST",[18],10 ± 0.72 mm
same,pEC50,Influenza B B/Ned/537/05,< 4.00
same,MIC,[19],32 µg/mL
same,pEC50,Coxsackie virus B4,< 4.00
same,"Diameter of growth inhibition zone, CN",[20],12 ± 0.9 mm
same,MIC,[21],16 µg/mL
same,Minimum cytotoxic conc.,MT4 cells,>125 µM
same,"Diameter of growth inhibition zone, LC",[22],14 ± 0.3 mm
same,MIC,[23],64 µg/mL
same,pEC50,Vaccinia virus,< 4.00
same,pEC50,Human Coronavirus (229E),< 4.00
same,MIC,[24],16 µg/mL
same,"Diameter of growth inhibition zone, EC",[25],19 ± 0.69 mm
